Experimental data taken from ChEMBL document CHEMBL1123276, “Analgetic and antiinflammatory 7-aroylbenzofuran-5-ylacetic acids and 7-aroylbenzothiophene-5-ylacetic acids” (1986).

Legend:
Type in all cases: functional
[1] = test system: Mus musculus; assay: Inhibition of phenylquinone -induced writhing in male mice by p.o. administration 20 min prior to i.p. phenylquinone (relative to aspirin).
Method in brief: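 Male mice, 18-20 g, dosed orally in the same aqueous saline/CMC/polysorbate 80/benzyl alcohol vehicle 20 min before intraperitoneal phenylquinone. Writhing observed for 10 min. Potency vs aspirin derived from dose-response curves by analysis of variance. Eight mice per dose group.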

[2] = test system: Rattus norvegicus; assay: Anti-inflammatory activity against carrageenan-induced paw edema in female rats relative to phenylbutazone by p.o. administration.
Method in brief: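 Test agents given in saline/0.5% carboxymethylcellulose/0.4% polysorbate 80/0.9% benzyl alcohol aqueous vehicle. Rats killed 4 h after dosing, and both hindpaws excised and weighed. Potency vs phenylbutazone taken from dose-response plots of mean % weight increase of treated over untreated paw. Six rats per dose, at least four doses, linear parallel curves, analysis of variance.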

[3] = test system: Rattus norvegicus; assay: Chronic gastrointestinal erosive activity in male rats by the oral administration was determined.
Method in brief: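 Male Cox/SD rats, 190-220 g, acclimated about 1 week. Dosed orally once daily in phosphate-buffered saline (1 mL/100 g) for 7 consecutive days, 5 rats per dose. Food withdrawn on the last dosing day. Killed one day after the last dose, with body weight recorded at start and at sacrifice. Stomach and small intestine scored blind for lesions.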

[4] = species on record: Mus musculus; assay: Dose required for the inhibition of phenylquinone-induced writhing in male mice

Q: For `O=C(O)Cc1cc(C(=O)c2ccc(Cl)cc2)c2sccc2c1`, which Relative potency [1] is on record?
A: 7

Q: What about the Relative potency [2] of the same molecule?
A: 1.5

Q: Which results are given for `CC(C(=O)O)c1cc(C(=O)c2ccc(Cl)cc2)c2occc2c1` (stereo not drawn)?
A: Relative potency [1]: 42.9; Relative potency [2]: 2

Q: How did the Relative potency [1] turn out when `CSc1ccc(C(=O)c2cc(CC(=O)O)cc3c2OCC3)cc1` was run?
A: 8

Q: And the Relative potency [2]?
A: 0.2

Q: What does the source list for `CSc1ccc(C(=O)c2cc(C(C)C(=O)O)cc3ccoc23)cc1` (stereo not drawn)?
A: Relative potency [1]: 25; ED50 [3]: ≤ 1 mg/kg; Relative potency [2]: 18.6

Q: With `CC(C(=O)O)c1cc(C(=O)c2ccccc2)c2occc2c1` (stereo not drawn) as the molecule, how does the Relative potency [1] read?
A: 42.4

Q: What about the Relative potency [2] of the same molecule?
A: 1.8

Q: How did the Relative potency [1] turn out when `O=C(O)Cc1cc2c(c(C(=O)c3ccc(Cl)cc3)c1)OCC2` was run?
A: 7

Q: What about the Relative potency [2] of the same molecule?
A: 0.8

Q: How did the ED50 [4] turn out when `COc1ccc2c(c1)c(CC(=O)O)c(C)n2C(=O)c1ccc(Cl)cc1` [INDOMETHACIN] was run?
A: 1.16 mg/kg

Q: And the Relative potency [1]?
A: 60

Q: And the ED50 ([3]; Rattus norvegicus, po)?
A: 3 mg/kg

Q: And the Relative potency [2]?
A: 16

Q: `O=C(O)Cc1cc(C(=O)c2ccc(Cl)cc2)c2occc2c1` was tested. Which Relative potency [1] did it give?
A: 33.9

Q: And the Relative potency [2]?
A: 0.6

Q: For `O=C(O)Cc1cc2c(c(C(=O)c3ccccc3)c1)SCC2`, which Relative potency [1] is on record?
A: <1

Q: What about the Relative potency [2] of the same molecule?
A: 0.6

Q: Which results are given for `Cc1cc(CC(=O)O)n(C)c1C(=O)c1ccc(Cl)cc1` [ZOMEPIRAC]?
A: ED50 [4]: 1.75 mg/kg; Relative potency [1]: 40; ED50 ([3]; Rattus norvegicus, po): 10 mg/kg

Q: For `O=C(O)Cc1cc2c(c(C(=O)c3ccc(Cl)cc3)c1)SCC2`, which Relative potency [1] is on record?
A: 0.6

Q: And the Relative potency [2]?
A: 0.6

Q: What does the source list for `CSc1ccc(C(=O)c2cc(CC(=O)O)cc3ccoc23)cc1` [TIFURAC]?
A: ED50 [4]: 1.2 mg/kg; Relative potency [1]: 57; ED50 ([3]; Rattus norvegicus, po): ≥ 90 mg/kg; Relative potency [2]: 3

Q: For `COc1ccc(C(=O)c2cc(CC(=O)O)cc3ccoc23)cc1`, which Relative potency [1] is on record?
A: 33

Q: What about the Relative potency [2] of the same molecule?
A: 1

Q: Which Relative potency [1] does the source give for `CC(C(=O)O)c1cc(C(=O)c2ccc(C=O)cc2)c2occc2c1` (stereo not drawn) here?
A: 45

Q: And the Relative potency [2]?
A: 1.3

Q: How did the Relative potency [1] turn out when `O=C(O)Cc1cc2c(c(C(=O)c3ccccc3)c1)OCC2` was run?
A: 0.25

Q: What about the Relative potency [2] of the same molecule?
A: 0.7

Q: What does the source list for `O=C(O)Cc1cc(C(=O)c2ccccc2)c2sccc2c1`?
A: Relative potency [1]: 0.4; Relative potency [2]: 0.6

Q: Which Relative potency [1] does the source give for `CS(=O)(=O)c1ccc(C(=O)c2cc(CC(=O)O)cc3ccoc23)cc1` here?
A: <1

Q: `C[S+]([O-])c1ccc(C(=O)c2cc(CC(=O)O)cc3ccoc23)cc1` (stereo not drawn) was tested. Which Relative potency [1] did it give?
A: 7.5

Q: And the Relative potency [2]?
A: 1.8

Q: How did the Relative potency [1] turn out when `O=C(O)Cc1cc(C(=O)c2ccccc2)c2occc2c1` was run?
A: 40

Q: What about the Relative potency [2] of the same molecule?
A: 1
